Here are results for 7 molecules from ChEMBL document CHEMBL1240443, “A study of cytotoxicity of novel chlorokojic acid derivatives with their antimicrobial and antiviral activities” (Eur J Med Chem, 2010).

Molecules are shown by their SMILES. Converted amounts (≈) assume the structure as drawn.

Data set [1] relates to Acinetobacter baumannii. Kind of data set: Antimicrobial activity against cephalosporin-resistant Acinetobacter baumannii by spectrophotometry. Format: functional. In a few lines:
(§1)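 Broth microdilution in Mueller–Hinton broth. Two-fold dilutions from 256 to 0.125 µg/mL. Inoculum 10^5 c.f.u./mL, diluted from a McFarland 0.5 culture. Incubated at 35 °C for 24 h and 48 h in a humid chamber, triplicate.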

Data set [2] has as its system Acinetobacter baumannii. Kind of data set: Antimicrobial activity against Acinetobacter baumannii RSKK 02026 by spectrophotometry. Format: functional. In a few lines:
as §1

In data set [3] the test system is Proteus mirabilis. The experiment in a line: Antimicrobial activity against extended spectrum beta lactamase expressing Proteus mirabilis by spectrophotometry. Type of data set: functional. In a few lines: as §1
Another data set concerns Candida parapsilosis. Kind of data set: Antifungal activity against Candida parapsilosis ATCC 22019 by spectrophotometry. Type of data set: functional. The conditions noted are these: Lodderomyces parapsilosis. In a few lines:
(§2)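 Yeast broth microdilution in RPMI-1640 with L-glutamine, buffered to pH 7 with MOPS. Inoculum 10^5 c.f.u./mL, prepared by the spectrophotometric method. Two-fold dilutions from 256 to 0.125 µg/mL. Incubated at 35 °C for 24 h and 48 h in a humid chamber, triplicate.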

Data set [4] has as its system Proteus mirabilis. The experiment in a line: Antimicrobial activity against Proteus mirabilis ATCC 7002 by spectrophotometry. Type of data set: functional. The gist of the method: as §1
The subject of data set [5] is Pseudomonas aeruginosa. Kind of data set: Antimicrobial activity against trimethoprim-sulfamethoxazole and tazobactum-induced Pseudomonas aeruginosa by spectrophotometry. Type of data set: functional. The gist of the method:
as §1

Data set [6] has as its system Escherichia coli. The experiment in a line: Antimicrobial activity against extended spectrum beta lactamase expressing Escherichia coli by spectrophotometry. Type of data set: functional. In a few lines:
as §1

A further data set deals with Candida albicans. Kind of data set: Antifungal activity against Candida albicans ATCC 10231 by spectrophotometry. Type of data set: functional. In a few lines:
as §2

Data set [7] concerns Escherichia coli. The experiment in a line: Antimicrobial activity against Escherichia coli ATCC 35218 by spectrophotometry. Type of data set: functional. In a few lines: as §1
For data set [8], the system named is Klebsiella pneumoniae. Kind of data set: Antimicrobial activity against Klebsiella pneumoniae RSKK 574 by spectrophotometry. Format: functional. In a few lines: as §1
The subject of data set [9] is Klebsiella pneumoniae. Kind of data set: Antimicrobial activity against extended spectrum beta lactamase expressing Klebsiella pneumoniae by spectrophotometry. Format: functional. In a few lines:
as §1

A further data set relates to Staphylococcus aureus. The experiment in a line: Antimicrobial activity against methicillin-resistant Staphylococcus aureus by spectrophotometry. Format: functional. The gist of the method:
as §1

For data set [10], the system named is Enterococcus faecalis. The experiment in a line: Antimicrobial activity against Enterococcus faecalis ATCC 29212 by spectrophotometry. Format: functional. The gist of the method: as §1
For data set [11], the system named is Enterococcus faecalis. Kind of data set: Antimicrobial activity against cephalosporin-resistant Enterococcus faecalis by spectrophotometry. Type of data set: functional. The gist of the method: as §1
The test system of data set [12] is Bacillus subtilis. The experiment in a line: Antimicrobial activity against Bacillus subtilis ATCC 6633 by spectrophotometry. Format: functional. The gist of the method: as §1
Data set [13] relates to Bacillus subtilis. Kind of data set: Antimicrobial activity against ceftriaxone-resistant Bacillus subtilis by spectrophotometry. Format: functional. In a few lines: as §1
Data set [14] is described as follows: Cytotoxicity against MDBK cells after 48 hrs. Format: cell-based, Bos taurus. The conditions noted are these: cattle.
Another data set concerns Human respirovirus 3. Kind of data set: Antiviral activity against parainfluenza-3 virus infected in Vero cells assessed as reduction of virus-induced cytopathic effect. Type of data set: functional. In a few lines: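 Vero cells grown in EMEM with 10% fetal calf serum. Two-fold dilutions from 51.2 to 0.012 µg/mL, with PI-3 added at its TCID50-based titre, held 2 h at 37 °C in 5% CO2. CPE scored by microscope against untreated controls, giving the CPE-inhibitory concentration range.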
For orientation: Damage to the host cells serves as the signal in cytopathic effect assays.

Data set [15] can be described thus: Cytotoxicity against african green monkey Vero cells after 48 hrs. Format: cell-based. The conditions noted are these: chlorocebus sabaeus. In a few lines:
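Confluent cell monolayers exposed to two-fold (Log2) dilutions of each sample (51.2–0.012 µg/mL) in EMEM, 5% CO2, 37 °C, 48 h. Scored by light microscopy against untreated cultures; rows damaging all cells counted toxic. Maximum non-toxic concentration (MNTC, µg/mL) taken as highest concentration leaving cells unaffected. Vero grown in EMEM/10% fetal calf serum with streptomycin/penicillin.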

Data set [16] relates to Pseudomonas aeruginosa. Kind of data set: microbe, parasite or virus in culture. The conditions noted are these: ATCC 10145.

In the case of `O=c1cc(CCl)oc(CN2CCN(Cc3ccc(F)cc3)CC2)c1O`, the MIC is 64 µg/mL (≈ 174 µM) with Acinetobacter baumannii [1]; 32 µg/mL (≈ 87.2 µM) against Acinetobacter baumannii [2]; 64 µg/mL (≈ 174 µM) against Proteus mirabilis [3]; 16 µg/mL (≈ 43.6 µM) with Candida parapsilosis; 16 µg/mL (≈ 43.6 µM) with Proteus mirabilis [4]; 64 µg/mL (≈ 174 µM) in the data set with Pseudomonas aeruginosa [5]. For the same molecule, the MIC worked out at 64 µg/mL (≈ 174 µM) in the data set with Escherichia coli [6]; 16 µg/mL (≈ 43.6 µM) against Candida albicans; 16 µg/mL (≈ 43.6 µM) against Escherichia coli [7]; 16 µg/mL (≈ 43.6 µM) with Klebsiella pneumoniae [8]; 64 µg/mL (≈ 174 µM) with Klebsiella pneumoniae [9]; 64 µg/mL (≈ 174 µM) with Staphylococcus aureus. Besides, the MIC in the data set on Enterococcus faecalis [10] is 16 µg/mL (≈ 43.6 µM); with Enterococcus faecalis [11] it was 32 µg/mL (≈ 87.2 µM); against Bacillus subtilis [12], 32 µg/mL (≈ 87.2 µM); against Bacillus subtilis [13] it was 64 µg/mL (≈ 174 µM); against Pseudomonas aeruginosa [16], 16 µg/mL (≈ 43.6 µM). Also, the MNTC at 48 h in data set [14] came to 1.6 µg/mL; in [15], 0.4 µg/mL. Besides, the CPE-inhibitory concentration with Human respirovirus 3 is 0.05 µg/mL.
On to `OC(Cn1cncn1)(Cn1cncn1)c1ccc(F)cc1F` [FLUCONAZOLE], for which the MIC in the data set on Candida parapsilosis amounted to 4 µg/mL (≈ 13.1 µM); with Candida albicans, 2 µg/mL (≈ 6.53 µM).
Regarding `O=c1cc(CCl)oc(CN2CCC(O)(c3ccc(Cl)c(C(F)(F)F)c3)CC2)c1O`, the MIC in the data set on Acinetobacter baumannii [1] was 16 µg/mL (≈ 35.4 µM); with Acinetobacter baumannii [2] it was 4 µg/mL (≈ 8.84 µM); against Proteus mirabilis [3], 64 µg/mL (≈ 142 µM); in the data set on Candida parapsilosis, 8 µg/mL (≈ 17.7 µM); in the data set with Proteus mirabilis [4], 8 µg/mL (≈ 17.7 µM); against Pseudomonas aeruginosa [5] it was 16 µg/mL (≈ 35.4 µM). Further, the MIC in the data set with Escherichia coli [6] turned out to be 64 µg/mL (≈ 142 µM); against Candida albicans it was 4 µg/mL (≈ 8.84 µM); against Escherichia coli [7] it was 4 µg/mL (≈ 8.84 µM); against Klebsiella pneumoniae [8], 4 µg/mL (≈ 8.84 µM); in the data set on Klebsiella pneumoniae [9], 64 µg/mL (≈ 142 µM); in the data set on Staphylococcus aureus, 64 µg/mL (≈ 142 µM). Further, the MIC amounted to 16 µg/mL (≈ 35.4 µM) against Enterococcus faecalis [10]; 32 µg/mL (≈ 70.8 µM) against Enterococcus faecalis [11]; 1 µg/mL (≈ 2.21 µM) in the data set on Bacillus subtilis [12]; 2 µg/mL (≈ 4.42 µM) in the data set on Bacillus subtilis [13]; 2 µg/mL (≈ 4.42 µM) against Pseudomonas aeruginosa [16]. Besides, the values for the MNTC at 48 h in data set [14] and in data set [15] were 0.8 µg/mL and 0.4 µg/mL, respectively. In addition, in the data set on Human respirovirus 3, the CPE-inhibitory concentration is 0.05 µg/mL.
Regarding `CC(=O)C1(c2ccccc2)CCN(Cc2oc(CCl)cc(=O)c2O)CC1`, the MIC in the data set with Acinetobacter baumannii [1] came to 16 µg/mL (≈ 42.6 µM); in the data set with Acinetobacter baumannii [2], 4 µg/mL (≈ 10.6 µM); in the data set on Proteus mirabilis [3] it was 64 µg/mL (≈ 170 µM); against Candida parapsilosis, 8 µg/mL (≈ 21.3 µM); against Proteus mirabilis [4], 16 µg/mL (≈ 42.6 µM); in the data set on Pseudomonas aeruginosa [5], 16 µg/mL (≈ 42.6 µM). For the same molecule, the MIC is 64 µg/mL (≈ 170 µM) in the data set with Escherichia coli [6]; 4 µg/mL (≈ 10.6 µM) in the data set with Candida albicans; 8 µg/mL (≈ 21.3 µM) against Escherichia coli [7]; 8 µg/mL (≈ 21.3 µM) in the data set on Klebsiella pneumoniae [8]; 64 µg/mL (≈ 170 µM) against Klebsiella pneumoniae [9]; 128 µg/mL (≈ 341 µM) in the data set on Staphylococcus aureus. Besides, the MIC came to 64 µg/mL (≈ 170 µM) in the data set with Enterococcus faecalis [10]; 128 µg/mL (≈ 341 µM) with Enterococcus faecalis [11]; 1 µg/mL (≈ 2.66 µM) with Bacillus subtilis [12]; 2 µg/mL (≈ 5.32 µM) against Bacillus subtilis [13]; 4 µg/mL (≈ 10.6 µM) against Pseudomonas aeruginosa [16]. Moreover, the MNTC at 48 h in data set [14] and in data set [15] was 0.4 µg/mL each time.
In the case of `O=c1cc(CCl)oc(CN2CCC(O)(c3ccc(Br)cc3)CC2)c1O`, the MIC with Acinetobacter baumannii [1] came out at 16 µg/mL (≈ 37.3 µM); in the data set on Acinetobacter baumannii [2], 4 µg/mL (≈ 9.33 µM); with Proteus mirabilis [3] it was 64 µg/mL (≈ 149 µM); against Candida parapsilosis it was 8 µg/mL (≈ 18.7 µM); in the data set with Proteus mirabilis [4], 8 µg/mL (≈ 18.7 µM); in the data set with Pseudomonas aeruginosa [5], 16 µg/mL (≈ 37.3 µM). The MIC against Escherichia coli [6] was found to be 64 µg/mL (≈ 149 µM); in the data set on Candida albicans it was 4 µg/mL (≈ 9.33 µM); in the data set on Escherichia coli [7], 4 µg/mL (≈ 9.33 µM); against Klebsiella pneumoniae [8] it was 4 µg/mL (≈ 9.33 µM); against Klebsiella pneumoniae [9] it was 64 µg/mL (≈ 149 µM); against Staphylococcus aureus it was 64 µg/mL (≈ 149 µM). For the same molecule, the MIC was 16 µg/mL (≈ 37.3 µM) against Enterococcus faecalis [10]; 32 µg/mL (≈ 74.6 µM) in the data set on Enterococcus faecalis [11]; 1 µg/mL (≈ 2.33 µM) in the data set with Bacillus subtilis [12]; 2 µg/mL (≈ 4.67 µM) with Bacillus subtilis [13]; 2 µg/mL (≈ 4.67 µM) in the data set with Pseudomonas aeruginosa [16]. The MNTC at 48 h was 0.4 µg/mL in data set [14] and 0.8 µg/mL in data set [15]. Besides, in the data set on Human respirovirus 3, the CPE-inhibitory concentration was 0.05 µg/mL.
Consider `CC1COc2c(N3CCN(C)CC3)c(F)cc3c(=O)c(C(=O)O)cn1c23` (stereo unspecified) [OFLOXACIN], for which the MIC in the data set on Acinetobacter baumannii [1] was 64 µg/mL (≈ 177 µM); in the data set on Acinetobacter baumannii [2], 0.12 µg/mL (≈ 0.332 µM); against Proteus mirabilis [3], 1 µg/mL (≈ 2.77 µM); against Proteus mirabilis [4], < 0.12 µg/mL; in the data set with Klebsiella pneumoniae [8], < 0.12 µg/mL; against Staphylococcus aureus, 64 µg/mL (≈ 177 µM). In addition, the MIC is 1 µg/mL (≈ 2.77 µM) with Enterococcus faecalis [10] and 32 µg/mL (≈ 88.6 µM) in the data set on Enterococcus faecalis [11].
Consider `CC(=O)N1CCN(c2ccc(OCC3COC(Cn4ccnc4)(c4ccc(Cl)cc4Cl)O3)cc2)CC1` (stereo unspecified) [KETOCONAZOLE], for which the MIC in the data set with Candida parapsilosis and against Candida albicans was 1 µg/mL (≈ 1.88 µM) throughout.
